Assay results as given in ChEMBL document CHEMBL1145694, “In vitro evaluation of antifungal properties of 8.O.4'-neolignans” (1997).
In brackets after ≈: the same amount, converted by molar mass. Activity calls are given as the source filed them. The calls are words filed in the database; no cut-off is given here.

Legend:
[1] = test system: Trichophyton rubrum; test: Antifungal activity against Trichophyton rubrum C113 after 15 days by agar dilution method; format: functional; settings: 360 h
Outline: (§1)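 Dermatophytes were kept on Saboureaud dextrose agar slopes and subcultured every 15 days. Spore suspensions were set to 10⁶ CFU/mL, and 5 µL went into Saboureaud-chloramphenicol agar wells. Wells held twofold dilutions from DMSO stocks, final 0.10–250 µg/mL, DMSO ≤2%. Ketoconazole and amphotericin B were positive controls, with a drug-free blank. Incubation was at 30 °C for up to 15 days. MIC = lowest concentration with no visible growth.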

[2] = test system: Aspergillus flavus; test: Antifungal activity against Aspergillus flavus ATCC 9170 up to 250 ug/mL by agar dilution method; format: functional, organism-based
Outline: (§2)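 Agar dilution in Saboureaud-chloramphenicol agar wells. Test agents from DMSO stocks were serially diluted twofold to final 0.10–250 µg/mL, with DMSO ≤2% final. Each well got 5 µL of yeast cell or spore suspension (spores at 10⁶ CFU/mL). Ketoconazole and amphotericin B served as positive controls, with a drug-free blank. Plates were held at 30 °C for 24, 48 or 72 h, set by control growth. MIC = lowest concentration with no visible growth.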

[3] = test system: Candida albicans; test: Antifungal activity against Candida albicans ATCC 10231 up to 250 ug/mL by agar dilution method; format: functional, organism-based; outline: as §2
[4] = test system: Nannizzia gypsea; test: Antifungal activity against Microsporum gypseum C115 after 15 days by agar dilution method; format: functional; settings: 360 h; outline: as §1
[5] = test system: Trichophyton mentagrophytes; test: Antifungal activity against Trichophyton mentagrophytes ATCC 9972 after 15 days by agar dilution method; format: functional; settings: ATCC 9972, 360 h; outline: as §1
[6] = test system: Microsporum canis; test: Antifungal activity against Microsporum canis C112 after 15 days by agar dilution method; format: functional; settings: 360 h; outline: as §1
[7] = test system: Epidermophyton floccosum; test: Antifungal activity against Epidermophyton floccosum C114 after 15 days by agar dilution method; format: functional; settings: 360 h; outline: as §1
[8] = test system: Cryptococcus neoformans; test: Antifungal activity against Cryptococcus neoformans ATCC 32264 up to 250 ug/mL by agar dilution method; format: functional, organism-based; outline: as §2
[9] = test system: Saccharomyces cerevisiae; test: Antifungal activity against Saccharomyces cerevisiae ATCC 9763 up to 250 ug/mL by agar dilution method; format: functional, organism-based; outline: as §2
[10] = test system: Aspergillus niger; test: Antifungal activity against Aspergillus niger ATCC 9029 up to 250 ug/mL by agar dilution method; format: functional, organism-based; outline: as §2
[11] = test system: Aspergillus fumigatus; test: Antifungal activity against Aspergillus fumigatus ATCC 26934 up to 250 ug/mL by agar dilution method; format: functional, organism-based; outline: as §2

Row | SMILES | MIC [1] [µg/mL] | Activity [2] | Activity [3] | MIC [4] [µg/mL] | MIC [5] [µg/mL] | MIC [6] [µg/mL] | MIC [7] [µg/mL] | Activity [8] | Activity [9] | Activity [10] | Activity [11]
1 | C=CCc1cc(OC)c(O[C@@H](C)[C@@H](O)c2ccc3c(c2)OCO3)c(OC)c1 (racemic) | 20 (≈ 53.7 µM) | inactive | inactive | 40 (≈ 107 µM) | 200 (≈ 537 µM) | 80 (≈ 215 µM) | 15 (≈ 40.3 µM) | inactive | inactive | inactive | inactive
2 | C=CCc1cc(OC)c(O[C@H](C)[C@@H](O)c2ccc(OC)c(OC)c2)c(OC)c1 (racemic) | 80 (≈ 206 µM) | inactive | inactive | 50 (≈ 129 µM) | 150 (≈ 386 µM) | 150 (≈ 386 µM) | 40 (≈ 103 µM) | inactive | inactive | inactive | inactive
3 | C=CCc1ccc(OC(C)C(=O)c2ccc(OC)c(OC)c2)c(OC)c1 (racemic) | 250 (≈ 701 µM) | inactive | inactive | 250 (≈ 701 µM) | > 250 | 250 (≈ 701 µM) | 250 (≈ 701 µM) | inactive | inactive | inactive | inactive
4 | C=CCc1cc(OC)c(OC(C)C(=O)c2ccc(OC)c(OC)c2)c(OC)c1 (racemic) | > 250 | inactive | inactive | > 250 | > 250 | 250 (≈ 647 µM) | > 250 | inactive | inactive | inactive | inactive
5 | C=CCc1cc(OC)c(OC(C)C(=O)c2ccc3c(c2)OCO3)c(OC)c1 (racemic) | > 250 | inactive | inactive | 250 (≈ 675 µM) | > 250 | > 250 | > 250 | inactive | inactive | inactive | inactive
6 | C=CCc1cc(OC)c(OC(C)C(=O)c2cc(OC)c(OC)c(OC)c2)c(OC)c1 (racemic) | > 250 | inactive | inactive | > 250 | > 250 | 250 (≈ 600 µM) | > 250 | inactive | inactive | inactive | inactive
7 | C/C=C/c1ccc(O[C@H](C)[C@@H](O)c2cc(OC)c(OC)c(OC)c2)c(OC)c1 (racemic) | 50 (≈ 129 µM) | inactive | inactive | 60 (≈ 154 µM) | 80 (≈ 206 µM) | 60 (≈ 154 µM) | 25 (≈ 64.4 µM) | inactive | inactive | inactive | inactive
8 | C/C=C/c1ccc(O[C@@H](C)[C@@H](O)c2ccc(OC)c(OC)c2)c(OC)c1 (racemic) [VIROLIN] | > 250 | inactive | inactive | > 250 | > 250 | 50 (≈ 139 µM) | 100 (≈ 279 µM) | inactive | inactive | inactive | inactive
9 | C=CCc1cc(OC)c(O[C@@H](C)[C@@H](O)c2ccc(OC)c(OC)c2)c(OC)c1 (racemic) | 40 (≈ 103 µM) | inactive | inactive | 150 (≈ 386 µM) | 150 (≈ 386 µM) | 40 (≈ 103 µM) | 60 (≈ 154 µM) | inactive | inactive | inactive | inactive
10 | C=CCc1cc(OC)c(O[C@H](C)[C@@H](O)c2ccc3c(c2)OCO3)c(OC)c1 (racemic) | > 250 | inactive | inactive | 50 (≈ 134 µM) | 100 (≈ 269 µM) | 20 (≈ 53.7 µM) | 5 (≈ 13.4 µM) | inactive | inactive | inactive | inactive
11 | C=CCc1ccc(O[C@@H](C)[C@@H](O)c2ccc(OC)c(OC)c2)c(OC)c1 (racemic) | 20 (≈ 55.8 µM) | inactive | inactive | 60 (≈ 167 µM) | 40 (≈ 112 µM) | 20 (≈ 55.8 µM) | 25 (≈ 69.7 µM) | inactive | inactive | inactive | inactive
12 | C[C@@H]1[C@H](O)[C@@H](C)/C=C/C=C/C=C/C=C/C=C/C=C/C=C/[C@H](O[C@@H]2O[C@H](C)[C@@H](O)[C@H](N)[C@@H]2O)C[C@@H]2O[C@](O)(C[C@@H](O)C[C@@H](O)[C@H](O)CC[C@@H](O)C[C@@H](O)CC(=O)O[C@H]1C)C[C@H](O)[C@H]2C(=O)O [AMPHOTERICIN B] | – | – | – | – | – | – | 0.3 (≈ 0.325 µM) | – | – | – | –
13 | CC(=O)N1CCN(c2ccc(OCC3COC(Cn4ccnc4)(c4ccc(Cl)cc4Cl)O3)cc2)CC1 (stereo not given) [KETOCONAZOLE] | – | – | – | – | – | – | 15 (≈ 28.2 µM) | – | – | – | –
14 | C=CCc1cc(OC)c(O[C@@H](C)[C@@H](O)c2cc(OC)c(OC)c(OC)c2)c(OC)c1 (racemic) | 25 (≈ 59.7 µM) | inactive | inactive | 80 (≈ 191 µM) | 50 (≈ 119 µM) | 60 (≈ 143 µM) | 60 (≈ 143 µM) | inactive | inactive | inactive | inactive
15 | C/C=C/c1ccc(OC(C)C(=O)c2cc(OC)c(OC)c(OC)c2)c(OC)c1 (racemic) | > 250 | inactive | inactive | > 250 | > 250 | > 250 | > 250 | inactive | inactive | inactive | inactive
16 | C/C=C/c1ccc(O[C@@H](C)[C@@H](O)c2cc(OC)c(OC)c(OC)c2)c(OC)c1 (racemic) | 125 (≈ 322 µM) | inactive | inactive | > 250 | > 250 | > 250 | 50 (≈ 129 µM) | inactive | inactive | inactive | inactive
17 | C/C=C/c1ccc(O[C@H](C)[C@@H](O)c2ccc(OC)c(OC)c2)c(OC)c1 (racemic) | 20 (≈ 55.8 µM) | inactive | inactive | 50 (≈ 139 µM) | 150 (≈ 418 µM) | 50 (≈ 139 µM) | 70 (≈ 195 µM) | inactive | inactive | inactive | inactive
18 | C/C=C/c1ccc(OC(C)C(=O)c2ccc(OC)c(OC)c2)c(OC)c1 (racemic) | > 250 | inactive | inactive | 250 (≈ 701 µM) | > 250 | > 250 | > 250 | inactive | inactive | inactive | inactive
19 | C=CCc1cc(OC)c(O[C@H](C)[C@@H](O)c2cc(OC)c(OC)c(OC)c2)c(OC)c1 (racemic) [RHAPHIDECURSINOL B] | 25 (≈ 59.7 µM) | inactive | inactive | 150 (≈ 358 µM) | 50 (≈ 119 µM) | 50 (≈ 119 µM) | 50 (≈ 119 µM) | inactive | inactive | inactive | inactive
20 | C=CCc1ccc(O[C@H](C)[C@@H](O)c2ccc(OC)c(OC)c2)c(OC)c1 (racemic) | 250 (≈ 697 µM) | inactive | inactive | > 250 | > 250 | 250 (≈ 697 µM) | 15 (≈ 41.8 µM) | inactive | inactive | inactive | inactive
